Compounds with a hit are over-represented: about 1.8% of the library has one in this group of screens.
DDE Tn7 FP inh = inhibitors of Tn7 peptide binding to fibrin DD(E), primary screen, biochemical, fluorescence polarization, human fibrin, Tn7 probe; Fibrinogen beta chain (Homo sapiens), P02675; FP displacement of FITC-Tn7 peptide from fibrin DD(E); 0% = median of compound wells per plate; inhibition, % at 8.3 µM; 0.13% of 370,000 active; AID 720508, 2013;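 active = inhibition above the mean of compounds falling within the control limits plus 3 SD of them, cut at about 14% in these data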
Target sequence (P02675 whole entry, looked up): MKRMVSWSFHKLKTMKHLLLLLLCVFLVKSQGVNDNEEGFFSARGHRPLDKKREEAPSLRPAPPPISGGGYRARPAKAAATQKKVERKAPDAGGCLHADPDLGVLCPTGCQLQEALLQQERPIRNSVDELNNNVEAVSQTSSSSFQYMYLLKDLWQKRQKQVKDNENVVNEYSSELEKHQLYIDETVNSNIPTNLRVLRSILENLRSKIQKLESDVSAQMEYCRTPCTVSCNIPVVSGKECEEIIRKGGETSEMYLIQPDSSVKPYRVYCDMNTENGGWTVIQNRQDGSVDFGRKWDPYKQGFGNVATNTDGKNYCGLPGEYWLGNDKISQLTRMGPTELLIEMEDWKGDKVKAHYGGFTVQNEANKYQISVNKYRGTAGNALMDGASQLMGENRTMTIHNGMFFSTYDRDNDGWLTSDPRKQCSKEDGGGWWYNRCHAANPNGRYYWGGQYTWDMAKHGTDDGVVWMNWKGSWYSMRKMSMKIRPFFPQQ
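Assay system: Fibrin-DD(E) protein isolated from polymerized human fibrin clots; read-out basis: percent inhibition; medium: Tris/NaCl/CaCl2 buffer, pH 7.8; signal: FP measurement; incubation: 10 min plus 3 h, room temperature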
CAL PDZ FP-1 = CAL PDZ peptide-binding inhibitors, primary screen, biochemical, fluorescence polarization, Cer-tagged CAL PDZ, HTS. purified CAL PDZ, TMR-peptide fluorescence polarization, 1 h. inhibition, % at 20 µM. 0.02% of 330,000 active;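 active = highest replicate inhibition of at least 40%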
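Read-out basis: mP drop reported as inhibition | Assay system: Tagged CAL PDZ protein CerCALP, purified | Benchmarks: Unlabelled peptide for full inhibition, DMSO wells as neutral | Schedule: 1 h incubation at room temperature before polarization reading | Buffer or medium: Sodium phosphate/NaCl buffer pH 7.4 with TCEP, IgG, Thesit | Doses: Single point, 20 µM | Measured by: Fluorescence polarization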
DDE Tn6 FP inh = inhibitors of Tn6 peptide binding to fibrin DD(E), primary screen, biochemical, fluorescence polarization, human fibrin, Tn6 probe; inhibition, % at 8.3 µM; Fibrinogen beta chain (Homo sapiens), P02675; 0.21% of 370,000 active; Fibrin DD(E) TRITC-Tn6 fluorescence polarization displacement;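 active = inhibition above a per-campaign cutoff: mean of compounds within control limits plus 3 SD, cut at about 15% in these data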
GRK2 inh = compounds blocking aptamer binding on GRK2 – biochemical, human GRK2, bead flow cytometry, HTS, primary screen; Beta-adrenergic receptor kinase 1 (Homo sapiens), P25098; inhibition of aptamer binding, % at 10 µM; FAM-aptamer displacement from GRK2; 0.59% of 330,000 active; AID 488847, 2010;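 active = inhibition of aptamer binding above 40%, roughly 3 SD of noise, on plates passing a quality check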;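 also: median bead fluorescence of bound FAM aptamer so fluorescent compounds give negative values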
ARNT-TACC3 inh = disruptors of ARNT/TACC3 protein interaction, primary screen, biochemical, AlphaScreen, single concentration; Transforming acidic coiled-coil-containing protein 3 (Homo sapiens), Q9Y6A5; AlphaScreen His-ARNT PAS-B/GST-TACC3 binding, luminescence; TACC3 fragment carries E629A point mutation; inhibition, % at 9.99 µM; 0.66% of 390,000 active; AID 623870, 2012;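 active = mean inhibition of replicates at least 50% and at least half of replicates each reaching 50%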
CAL PDZ FP-2 = untagged CAL PDZ binding inhibitors, primary screen, biochemical, fluorescence polarization, HTS. Golgi-associated PDZ and coiled-coil motif-containing protein (Homo sapiens), Q9HD26. purified CAL PDZ, TMR-peptide fluorescence polarization, 1 h. inhibition, % at 24.9 µM. 0.92% of 300,000 active;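 active = mean inhibition of at least 30% with at least half of replicates also reaching 30%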
Numbers stand for hits; - = inactive; . = no result given; + = active, no number.

SMILES	DDE Tn7 FP inh	CAL PDZ FP-1	DDE Tn6 FP inh	GRK2 inh	ARNT-TACC3 inh	CAL PDZ FP-2
O=C(NCCc1ccccc1)C(=O)NC1CCCCC1	-	-	-	-	-	-
Cc1noc(C)c1NC(=O)N(C)C[C@@H]1Oc2ncc(C#CCC(C)C)cc2C(=O)N([C@H](C)CO)C[C@H]1C	.	.	.	.	-	.
CCCn1c(SCC(=O)Nc2cc(Cl)ccc2Cl)n[nH]c1=O	-	-	-	-	-	52
COCc1c(C(=O)N/N=C\c2ccccn2)nnn1-c1nonc1N	-	-	-	-	74	-
COc1ccc(NC(=O)Nc2ccc3c(c2)CC(=O)N([C@@H](C)CO)C[C@@H](C)[C@@H](CN(C)C)O3)cc1	.	.	.	.	-	.
Cc1cccc(NC(=O)N2CCC(NC(=O)c3ccco3)CC2)c1	-	.	-	-	-	-
O=C(OCc1ccccc1)/C(=C/c1ccccc1Cl)NC(=O)c1ccco1	-	-	-	-	-	-
COc1ccc(C(=O)O)cc1S(N)(=O)=O	-	-	-	-	-	32.4
COc1cccc(CNC(=O)C(C)n2ccc3cc(S(=O)(=O)N4CCCC4)ccc32)c1 (stereo not given)	-	-	-	-	-	42.0
COCCN(CCOC)S(=O)(=O)c1ccc(C(=O)Nc2nnc(C3CC3)o2)cc1	-	-	-	-	47	-
CCC(=O)Nc1nc(N)n(-c2ccccc2)n1	-	-	-	-	-	-
C/C(=N\Nc1ccccc1)c1cc2ccccc2oc1=O	-	-	-	-	-	-
CC(=O)NC(c1cccc([N+](=O)[O-])c1)c1ccc2cccnc2c1O (stereo not given)	-	-	-	-	-	-
Cc1nc(SCC(=O)N2CCN(c3ccccc3)CC2)c2oc3ccccc3c2n1	-	-	-	-	-	64.2
Cc1cc(C(=O)COC(=O)c2nccnc2N)c(C)n1C	-	-	-	-	-	-
CCN(CC(=O)Nc1ccc2c(c1)OCCO2)C(=O)/C=C/c1cc(Br)ccc1OC	-	.	-	.	.	.
COc1cccc(OC)c1C(=O)Nc1cccc(C(C)=O)c1	-	-	-	-	-	53.0
Cc1cc([N+](=O)[O-])nn1CC(=O)N/N=C/c1ccc(O)cc1O	-	-	-	-	71	-
Nc1c(S(=O)(=O)c2cccs2)c2nc3ccccc3nc2n1/N=C/c1cccc(O)c1	-	-	-	-	-	49
Cc1cccc(C(=O)NCc2ccc(S(N)(=O)=O)cc2)c1[N+](=O)[O-]	-	-	-	-	-	46
COc1ccc(CCNC(=O)Cn2c(-c3nonc3N)nc3ccccc32)cc1OC	-	.	-	-	-	40
Cc1ccc(S(=O)(=O)NCC2CCC(C(=O)NCCCN3CCOCC3)CC2)cc1 (stereo not given)	-	-	-	-	-	38.9
O=C(COc1ccc2ccccc2c1Br)N1CCCCC1	.	-	.	87	-	-
COc1ccc(NC(=O)C2CCC(=O)N2C(=O)OCc2ccccc2)cc1 (stereo not given)	-	-	-	-	-	.
CN(C)c1ccc(C(=O)c2ccccc2)cc1	-	-	-	-	-	.
COc1cccc(CNC(=O)c2cccc(NC(=O)C3=C(C)OCCS3)c2)c1	-	-	-	-	-	-
O=C(COC(=O)c1cnccn1)NCc1ccc2c(c1)OCO2	-	-	-	-	-	-
COCCN1C=C2C(=O)C(C)(OC(=O)CCc3ccccc3)C(=O)C=C2C=C1c1ccc(C#N)cc1 (stereo not given)	-	-	-	-	+	-
